Laboratory results: ChEMBL document CHEMBL1121898, “Potential antiestrogens. Synthesis and evaluation of mammary tumor inhibiting activity of 1,2-dialkyl-1,2-bis(3'-hydroxyphenyl)ethanes” (1981)

Assays:
Rattus norvegicus [1] = species on record: Rattus norvegicus; assay: Partial remission of DMBA-induced hormone-dependent mammary carcinoma tumors in rats at 34 mg; assay type: functional
In short: (§1)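 DMBA-induced, hormone-dependent mammary adenocarcinoma in SD rats. Rats bearing at least one tumor >140 mm² were placed in groups of ten. Compound was given sc as a single dose (mg/kg) daily Monday–Thursday and a double dose on Friday. Tumors were counted at the start and as new tumors; responses were scored as complete remission (not palpable), partial remission (≥50% reduction), no change or progression. Tumor area and body weight were recorded as % change.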

Rattus norvegicus [2] = species on record: Rattus norvegicus; assay: Progression of DMBA-induced hormone-dependent mammary carcinoma tumors in rats at 8.5 mg; assay type: functional
[3] = target: T1, Estrogen receptor (Mus musculus) (UniProt O08537+P19785); assay: Inhibitory activity in mouse uterine weight test at 100 ug; assay type: functional
In short: (§2)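 Antiuterotrophic (Dorfman) assay in immature 20-day-old female NMRI mice, groups of 10. Uterine growth was stimulated with estrone (0.1 μg) and the test compound was given alongside it, sc daily for 3 days in 0.1 mL olive oil. Uteri were taken 24 h after the last dose. Uterine weight is reported as means ± SD and inhibition as % of the estrone-stimulated response.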

Rattus norvegicus [4] = species on record: Rattus norvegicus; assay: Percent change in DMBA-induced hormone-dependent mammary carcinoma tumor area in ovariectomised rats after 28 days; assay type: functional
In short: (§3)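 DMBA-induced, hormone-dependent mammary adenocarcinoma in SD rats, with ovariectomy as the treatment. Rats bearing at least one tumor >140 mm² were placed in groups of ten. Tumors were counted at the start and as new tumors. Responses were scored as complete remission, partial remission (≥50% size reduction), no change or progression, with % change in tumor area and body weight.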

Rattus norvegicus [5] = species on record: Rattus norvegicus; assay: Complete remission of DMBA-induced hormone-dependent mammary carcinoma tumors in rats at 17 mg; assay type: functional
In short: (§4)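 Female SD rats bearing DMBA-induced, hormone-dependent mammary adenocarcinoma, with at least one tumor >140 mm², were grouped in tens. Dosing was sc per kg body weight: a single dose daily Monday–Thursday and a double dose Friday. Ovariectomy served as the comparison arm. Complete remission was defined as a tumor no longer palpable. Body weight and tumor area changes were also recorded.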

Rattus norvegicus [6] = species on record: Rattus norvegicus; assay: Percent change in DMBA-induced hormone-dependent mammary carcinoma tumor area at 17 mg after 28 days; assay type: functional; in short: as §1
[7] = target: T1, Estrogen receptor (Mus musculus); assay: Antiestrogenic activity in uterotrophic test in mice at 100 ug; assay type: functional
In short: (§5)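 Immature female NMRI mice, 20 days old (14.5 ± 1.2 g), randomly grouped 10 per group. Each received a daily sc injection for 3 days of 0.1 mL olive oil solution containing test compound, together with estrone to stimulate uterine growth. Uteri were removed 24 h after the last injection and weighed. Results are reported as % inhibition of the estrone-stimulated uterine weight gain, mean ± SD.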

[8] = target: T1, Estrogen receptor (Mus musculus); assay: Estrogenic activity in uterotrophic test in mice at 300 ug; assay type: functional
In short: (§6)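 Immature (20-day-old) female NMRI mice, 14.5 ± 1.2 g, randomized into groups of 10. Given the test compound sc daily for 3 days in 0.1 mL olive oil. Uteri removed 24 h after the last injection; uterine weight taken as the read-out, means ± SD. Dose in μg.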

Rattus norvegicus [9] = species on record: Rattus norvegicus; assay: Initial tumor number of DMBA-induced hormone-dependent mammary carcinoma in rats at 34 mg; assay type: functional; in short: as §1
Rattus norvegicus [10] = species on record: Rattus norvegicus; assay: Number of DMBA-induced hormone-dependent mammary carcinoma tumors in ovariectomised rats; assay type: functional; in short: as §3
Rattus norvegicus [11] = species on record: Rattus norvegicus; assay: Partial remission of DMBA-induced hormone-dependent mammary carcinoma tumors in rats at 8.5 mg; assay type: functional; in short: as §1
Rattus norvegicus [12] = species on record: Rattus norvegicus; assay: Percent unchanged tumor size of DMBA-induced hormone-dependent mammary carcinoma tumors in rats at 8.5 mg; assay type: functional
[13] = target: T1, Estrogen receptor (Mus musculus); assay: Antiestrogenic activity in uterotrophic test in mice at 3.3 ug; assay type: functional; in short: as §5
[14] = target: T1, Estrogen receptor (Mus musculus); assay: Antiestrogenic activity in uterotrophic test in mice at 1000 ug; assay type: functional; in short: as §5
[15] = target: T1, Estrogen receptor (Mus musculus); assay: Estrogenic activity in uterotrophic test in mice at 100 ug; assay type: functional
In short: (§7)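 Uterine growth stimulation in immature female NMRI mice, 20 days old (14.5 ± 1.2 g), 10 per group. Test compound in 0.1 mL olive oil was given sc daily for 3 days. Uteri were excised 24 h after the final injection and weighed. Effect is reported as mean ± SD.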

Rattus norvegicus [16] = species on record: Rattus norvegicus; assay: Initial tumor number of DMBA-induced hormone-dependent mammary carcinoma in rats at 8.5 mg; assay type: functional; in short: as §1
Rattus norvegicus [17] = species on record: Rattus norvegicus; assay: Percent change in body weight DMBA-induced hormone-dependent mammary carcinoma tumors in rats at 17 mg for 7 days; assay type: functional
In short: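 DMBA-induced, hormone-dependent mammary adenocarcinoma in SD rats; animals carrying at least one tumor over 140 mm² put in groups of ten. Compound given sc, dose per kg body weight per day: single dose Monday to Thursday, double dose Friday. Body weight read out as % change, alongside tumor counts, remission categories and % change in tumor area.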

Rattus norvegicus [18] = species on record: Rattus norvegicus; assay: Complete remission of DMBA-induced hormone-dependent mammary carcinoma tumors in rats at 34 mg; assay type: functional; in short: as §4
Rattus norvegicus [19] = species on record: Rattus norvegicus; assay: Initial tumor number of DMBA-induced hormone-dependent mammary carcinoma in rats at 17 mg; assay type: functional; in short: as §1
Rattus norvegicus [20] = species on record: Rattus norvegicus; assay: Percent change in DMBA-induced hormone-dependent mammary carcinoma tumor area at 34 mg after 28 days; assay type: functional; in short: as §1
Rattus norvegicus [21] = species on record: Rattus norvegicus; assay: Progression of DMBA-induced hormone-dependent mammary carcinoma tumors in rats at 17 mg; assay type: functional
Rattus norvegicus [22] = species on record: Rattus norvegicus; assay: Percent change in body weight DMBA-induced hormone-dependent mammary carcinoma tumors in rats at 8.5 mg for 7 days; assay type: functional
Rattus norvegicus [23] = species on record: Rattus norvegicus; assay: Percent change in body weight DMBA-induced hormone-dependent mammary carcinoma tumors in ovariectomised rats after 7 days; assay type: functional; in short: as §3
[24] = target: T1, Estrogen receptor (Mus musculus); assay: Estrogenic activity in uterotrophic test in mice at 0 ug; assay type: functional; in short: as §7
[25] = target: T1, Estrogen receptor (Mus musculus); assay: Inhibitory activity in mouse uterine weight test at 3.3 ug; assay type: functional; in short: as §2
[26] = target: T1, Estrogen receptor (Mus musculus); assay: Estrogenic activity in uterotrophic test in mice at 30 ug; assay type: functional; in short: as §7
Rattus norvegicus [27] = species on record: Rattus norvegicus; assay: Partial remission of DMBA-induced hormone-dependent mammary carcinoma tumors in rats at 17 mg; assay type: functional; in short: as §1
Rattus norvegicus [28] = species on record: Rattus norvegicus; assay: Complete remission of DMBA-induced hormone-dependent mammary carcinoma tumors in ovariectomised rats; assay type: functional; in short: as §4
[29] = target: T1, Estrogen receptor (Mus musculus); assay: Antiestrogenic activity in uterotrophic test in mice at 0 ug; assay type: functional; in short: as §5
Rattus norvegicus [30] = species on record: Rattus norvegicus; assay: Progression of DMBA-induced hormone-dependent mammary carcinoma tumors in ovariectomised rats; assay type: functional; in short: as §3
Rattus norvegicus [31] = species on record: Rattus norvegicus; assay: Partial remission of DMBA-induced hormone-dependent mammary carcinoma tumors in ovariectomised rats; assay type: functional; in short: as §3
Rattus norvegicus [32] = species on record: Rattus norvegicus; assay: Percent unchanged tumor size of DMBA-induced hormone-dependent mammary carcinoma tumors in ovarectiemised rats; assay type: functional; in short: as §3
Rattus norvegicus [33] = species on record: Rattus norvegicus; assay: Progression of DMBA-induced hormone-dependent mammary carcinoma tumors in rats at 34 mg; assay type: functional
Rattus norvegicus [34] = species on record: Rattus norvegicus; assay: Final number of DMBA-induced hormone-dependent mammary carcinoma tumors in rats at 17 mg; assay type: functional
In short: (§8)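 Sprague-Dawley rats carrying DMBA-induced, hormone-dependent mammary adenocarcinoma, at least one tumor >140 mm², were placed in groups of ten. Compounds were given sc, with doses in mg/kg: a single daily dose Monday to Thursday and a double dose on Friday. Ovariectomy served as a comparator group. New tumors arising during the test were counted.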

Rattus norvegicus [35] = species on record: Rattus norvegicus; assay: Final number of DMBA-induced hormone-dependent mammary carcinoma tumors in rats at 34 mg; assay type: functional; in short: as §8
[36] = target: T1, Estrogen receptor (Mus musculus); assay: Estrogenic activity in uterotrophic test in mice at 900 ug; assay type: functional; in short: as §6
Rattus norvegicus [37] = species on record: Rattus norvegicus; assay: Percent change in body weight DMBA-induced hormone-dependent mammary carcinoma tumors in rats at 34 mg for 7 days; assay type: functional
[38] = target: T1, Estrogen receptor (Mus musculus); assay: Inhibitory activity in mouse uterine weight test at 0.1 ug; assay type: functional; in short: as §2
[39] = target: T1, Estrogen receptor (Mus musculus); assay: Estrogenic activity in uterotrophic test in mice at 2700 ug; assay type: functional; in short: as §7
[40] = target: T1, Estrogen receptor (Mus musculus); assay: Inhibitory activity in mouse uterine weight test at 1000 ug; assay type: functional; in short: as §2
Rattus norvegicus [41] = species on record: Rattus norvegicus; assay: Percent change in DMBA-induced hormone-dependent mammary carcinoma tumor area at 8.5 mg after 28 days; assay type: functional; in short: as §1
[42] = system: Estrogen receptor (Bos taurus); assay: Displacement of [3H]estradiol from calf estrogen receptor
Rattus norvegicus [43] = species on record: Rattus norvegicus; assay: Complete remission of DMBA-induced hormone-dependent mammary carcinoma tumors in rats at 8.5 mg; assay type: functional; in short: as §4
Rattus norvegicus [44] = species on record: Rattus norvegicus; assay: Percent unchanged tumor size of DMBA-induced hormone-dependent mammary carcinoma tumors in rats at 17 mg; assay type: functional
Rattus norvegicus [45] = species on record: Rattus norvegicus; assay: Final number of DMBA-induced hormone-dependent mammary carcinoma tumors in rats at 8.5 mg; assay type: functional; in short: as §8
Rattus norvegicus [46] = species on record: Rattus norvegicus; assay: Percent unchanged tumor size of DMBA-induced hormone-dependent mammary carcinoma tumors in rats at 34 mg; assay type: functional

T1 sequence (O08537 whole entry, looked up): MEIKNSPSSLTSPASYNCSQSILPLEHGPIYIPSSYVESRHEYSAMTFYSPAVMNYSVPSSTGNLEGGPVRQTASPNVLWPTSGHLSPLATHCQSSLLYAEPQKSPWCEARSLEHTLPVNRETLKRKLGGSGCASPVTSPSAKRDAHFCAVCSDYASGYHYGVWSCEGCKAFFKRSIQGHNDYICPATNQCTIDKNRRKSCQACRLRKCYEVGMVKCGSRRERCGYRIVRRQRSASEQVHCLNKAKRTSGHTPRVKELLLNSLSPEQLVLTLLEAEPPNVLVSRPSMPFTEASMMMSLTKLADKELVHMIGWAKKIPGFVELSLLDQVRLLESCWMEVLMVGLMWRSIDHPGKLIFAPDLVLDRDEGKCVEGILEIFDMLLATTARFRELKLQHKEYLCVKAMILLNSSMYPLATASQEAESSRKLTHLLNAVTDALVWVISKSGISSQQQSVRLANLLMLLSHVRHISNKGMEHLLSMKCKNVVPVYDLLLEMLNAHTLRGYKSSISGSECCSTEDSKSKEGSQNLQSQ
T1 sequence (P19785 whole entry, looked up): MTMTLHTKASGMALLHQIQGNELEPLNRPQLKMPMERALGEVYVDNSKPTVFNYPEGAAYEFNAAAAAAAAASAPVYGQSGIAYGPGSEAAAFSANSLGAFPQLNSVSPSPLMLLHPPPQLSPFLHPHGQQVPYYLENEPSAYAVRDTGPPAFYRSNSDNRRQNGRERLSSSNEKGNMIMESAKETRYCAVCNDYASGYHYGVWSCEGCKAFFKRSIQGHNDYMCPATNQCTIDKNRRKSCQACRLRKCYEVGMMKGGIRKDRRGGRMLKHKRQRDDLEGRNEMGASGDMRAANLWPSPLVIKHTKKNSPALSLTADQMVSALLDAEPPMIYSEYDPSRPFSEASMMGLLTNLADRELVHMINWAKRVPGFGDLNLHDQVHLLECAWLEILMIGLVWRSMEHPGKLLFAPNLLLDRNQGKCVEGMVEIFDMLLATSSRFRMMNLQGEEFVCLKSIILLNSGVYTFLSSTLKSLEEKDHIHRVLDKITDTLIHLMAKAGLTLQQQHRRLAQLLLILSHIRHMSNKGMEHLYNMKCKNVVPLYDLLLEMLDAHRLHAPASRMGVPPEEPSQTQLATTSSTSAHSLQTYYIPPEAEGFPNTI

- inhibition [3]: 45%
- Effect [7]: 25.9
- Effect [8]: 16.5
- Effect [13]: 33.9
- Effect [14]: 38.1
- Effect [15]: 12.6
- Effect [24]: 10.5
- inhibition [25]: 16%
- Effect [26]: 11.2
- Effect [29]: 10.5
- Effect [36]: 30.8
- inhibition [38]: 3%
- Effect [39]: 35.2
- inhibition [40]: 1%
- Ka [42]: 2.3e+07 M⁻¹
SMILES: CCCCC(c1cccc(O)c1)C(CCCC)c1cccc(O)c1 (stereo unspecified)
- Tumors (Rattus norvegicus [1]): 9%
- Tumors (Rattus norvegicus [2]): 65%
- Change (Rattus norvegicus [4]): -96%
- Tumors (Rattus norvegicus [5]): 3%
- Change (Rattus norvegicus [6]): 389%
- No. of tumors (Rattus norvegicus [9]): 22
- No. of tumors (Rattus norvegicus [10]): 8
- Tumors (Rattus norvegicus [11]): 9%
- Tumors (Rattus norvegicus [12]): 24%
- No. of tumors (Rattus norvegicus [16]): 21
- Change (Rattus norvegicus [17]): 1.7%
- Tumors (Rattus norvegicus [18]): 6%
- No. of tumors (Rattus norvegicus [19]): 27
- Change (Rattus norvegicus [20]): 260%
- Tumors (Rattus norvegicus [21]): 55%
- Change (Rattus norvegicus [22]): 1.5%
- Change (Rattus norvegicus [23]): 3.6%
- Tumors (Rattus norvegicus [27]): 6%
- Tumors (Rattus norvegicus [28]): 74%
- Tumors (Rattus norvegicus [30]): 0%
- Tumors (Rattus norvegicus [31]): 23%
- Tumors (Rattus norvegicus [32]): 3%
- Tumors (Rattus norvegicus [33]): 58%
- No. of tumors (Rattus norvegicus [34]): 45
- No. of tumors (Rattus norvegicus [35]): 30
- Change (Rattus norvegicus [37]): 0.3%
- Change (Rattus norvegicus [41]): 534%
- Tumors (Rattus norvegicus [43]): 2%
- Tumors (Rattus norvegicus [44]): 36%
- No. of tumors (Rattus norvegicus [45]): 37
- Tumors (Rattus norvegicus [46]): 27%
